Measurements reported in ChEMBL document CHEMBL4007422 (J Med Chem, 2017).
Activity calls are given as the source filed them. The calls are words filed in the database; no cut-off is given here.

Key:
Cytochrome P450 2E1 = Cytochrome P450 2E1 (Homo sapiens, UniProt P05181); assay: Inhibition of CYP2E1 in human liver microsomes in presence of NADPH by LC-MS/MS analysis; type: ADME
Summary of the method: (§1)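 Pooled human liver microsomes. IC50 determined from isoform-specific marker activities for CYP1A2, 2A6, 2B6, 2C8, 2C9, 2C19 (mephenytoin hydroxylation) and 2E1.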

[1] = Oral bioavailability in Beagle dog at 10 mg/kg; type: ADME, organism-based, Canis lupus familiaris; settings: in vivo
Cytochrome P450 2D6 = Cytochrome P450 2D6 (Homo sapiens, UniProt P10635); assay: Inhibition of CYP2D6 in human liver microsomes in presence of NADPH by LC-MS/MS analysis
Cytochrome P450 2D6, sequence (P10635 whole entry): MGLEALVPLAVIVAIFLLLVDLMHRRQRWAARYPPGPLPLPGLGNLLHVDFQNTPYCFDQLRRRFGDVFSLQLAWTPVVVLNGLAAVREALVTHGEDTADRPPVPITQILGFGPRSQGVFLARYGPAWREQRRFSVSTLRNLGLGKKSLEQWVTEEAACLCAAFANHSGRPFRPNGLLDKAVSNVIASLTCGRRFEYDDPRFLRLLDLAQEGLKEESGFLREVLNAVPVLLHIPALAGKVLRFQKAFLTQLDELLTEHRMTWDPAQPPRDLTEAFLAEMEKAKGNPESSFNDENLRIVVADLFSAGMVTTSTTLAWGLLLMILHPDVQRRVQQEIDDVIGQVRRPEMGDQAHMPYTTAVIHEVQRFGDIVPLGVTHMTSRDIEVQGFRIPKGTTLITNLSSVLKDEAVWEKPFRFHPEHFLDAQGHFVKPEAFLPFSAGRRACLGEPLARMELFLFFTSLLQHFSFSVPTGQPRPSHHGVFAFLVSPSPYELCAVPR

Rattus norvegicus [2] = assay: Increase in acetylcholine level in Wistar rat ventral hippocampus at 3 mg/kg, po in presence of 1 mg/kg of donepezil and memantine administered sc 30 mins post compound treatment measured after 4 hrs by LC-MS/MS based microdialysis method relative to control; type: functional
Summary of the method: (§2)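 Male Wistar rats (240−300 g) fitted under isoflurane with a ventral hippocampal guide cannula (AP −5.2, ML +5.0, DV −3.8 mm from bregma). Probe (4 mm membrane) inserted 16 h before study. Perfusion with aCSF pH 7.2 at 1.5 μL/min, 2 h stabilization, five basal 20-min samples. Test agent given p.o.; donepezil and memantine (1 mg/kg s.c. each) given 30 min later in combination arms. Dialysates collected 6 h (4 h for combination), acetylcholine measured by LC-MS/MS, expressed as % of mean basal.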

[3] = biological target: D(3) dopamine receptor (Homo sapiens) (UniProt P35462); assay: Inhibition of recombinant human dopamine D3 receptor expressed in CHOK1 cells at 1 uM by GTPgammaS binding assay; type: functional, cell-based
D(3) dopamine receptor (Homo sapiens), sequence (P35462 whole entry): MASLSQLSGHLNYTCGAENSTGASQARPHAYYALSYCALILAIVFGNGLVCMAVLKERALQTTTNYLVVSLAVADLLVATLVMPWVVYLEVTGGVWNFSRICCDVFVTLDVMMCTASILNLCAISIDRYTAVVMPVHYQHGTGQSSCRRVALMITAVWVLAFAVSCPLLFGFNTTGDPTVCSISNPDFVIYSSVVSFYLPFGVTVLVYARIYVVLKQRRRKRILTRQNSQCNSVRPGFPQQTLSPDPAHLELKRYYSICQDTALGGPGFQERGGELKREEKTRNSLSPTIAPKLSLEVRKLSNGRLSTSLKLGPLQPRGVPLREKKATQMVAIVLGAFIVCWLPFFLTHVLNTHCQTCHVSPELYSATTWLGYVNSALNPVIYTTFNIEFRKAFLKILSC

[4] = biological target: T1, 5-hydroxytryptamine receptor 2C (Homo sapiens) (UniProt P28335); assay: Displacement of [3H]-Mesulergine from recombinant human 5-HT2C receptor expressed in HEK293 cell membranes after 180 mins by microbeta scintillation counting analysis
T1 sequence (whole entry): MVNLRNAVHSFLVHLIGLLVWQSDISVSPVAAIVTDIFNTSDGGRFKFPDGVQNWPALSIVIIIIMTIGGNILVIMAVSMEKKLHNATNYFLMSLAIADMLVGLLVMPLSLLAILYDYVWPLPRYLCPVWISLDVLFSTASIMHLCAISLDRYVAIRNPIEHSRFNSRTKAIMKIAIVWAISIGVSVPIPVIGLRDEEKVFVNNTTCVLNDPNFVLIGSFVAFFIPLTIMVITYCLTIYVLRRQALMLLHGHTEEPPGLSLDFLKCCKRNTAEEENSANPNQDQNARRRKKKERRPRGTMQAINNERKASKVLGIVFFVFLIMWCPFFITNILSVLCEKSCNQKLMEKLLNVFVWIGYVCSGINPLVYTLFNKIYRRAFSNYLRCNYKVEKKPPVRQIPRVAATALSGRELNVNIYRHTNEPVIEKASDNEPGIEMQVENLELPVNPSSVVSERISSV

Cytochrome P450 2B6 [5] = biological target: T2, Cytochrome P450 2B6 (Homo sapiens, UniProt P20813); assay: Inhibition of CYP2B6 in human liver microsomes in presence of NADPH by LC-MS/MS analysis; type: ADME; summary of the method: as §1
T2 sequence (P20813 whole entry): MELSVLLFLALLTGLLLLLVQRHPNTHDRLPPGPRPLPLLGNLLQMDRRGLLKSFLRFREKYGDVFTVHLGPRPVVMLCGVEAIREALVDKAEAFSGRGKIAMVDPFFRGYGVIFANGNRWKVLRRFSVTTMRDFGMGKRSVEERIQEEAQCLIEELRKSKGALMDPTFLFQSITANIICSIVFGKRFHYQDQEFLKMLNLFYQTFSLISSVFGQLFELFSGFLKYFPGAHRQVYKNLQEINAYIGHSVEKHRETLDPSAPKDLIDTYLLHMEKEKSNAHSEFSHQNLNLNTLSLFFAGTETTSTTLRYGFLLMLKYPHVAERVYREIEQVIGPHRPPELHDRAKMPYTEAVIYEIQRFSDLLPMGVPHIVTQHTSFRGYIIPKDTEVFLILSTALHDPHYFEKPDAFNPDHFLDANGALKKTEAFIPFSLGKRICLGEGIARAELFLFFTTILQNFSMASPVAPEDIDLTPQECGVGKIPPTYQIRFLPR

Salmonella typhimurium [6] = assay: Mutagenicity in Salmonella typhimurium TA1537 in presence of metabolic activation; type: toxicity; settings: salmonella enterica subsp. enterica serovar typhimurium
Cytochrome P450 2B6 [7] = biological target: T2, Cytochrome P450 2B6; assay: Induction of CYP2B6 activity in human hepatocytes at 0.01 to 1 uM preincubated for 3 days followed by substrate addition measured after 30 mins; type: ADME, cell-based; settings: 0.5 h
Summary of the method: (§3)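 Plateable human hepatocytes exposed to 0.01, 0.1 and 1.0 μM. CYP1A2, CYP2B6 and CYP3A4 induction read as both mRNA expression and enzyme activity.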

[8] = biological target: 5-hydroxytryptamine receptor 4 (Homo sapiens) (UniProt Q13639); assay: Displacement of [3H]-GR113808 from recombinant human 5-HT4B receptor expressed in Chem1 cell membranes after 120 mins by microbeta scintillation counting analysis
5-hydroxytryptamine receptor 4 (Homo sapiens), sequence (Q13639 whole entry): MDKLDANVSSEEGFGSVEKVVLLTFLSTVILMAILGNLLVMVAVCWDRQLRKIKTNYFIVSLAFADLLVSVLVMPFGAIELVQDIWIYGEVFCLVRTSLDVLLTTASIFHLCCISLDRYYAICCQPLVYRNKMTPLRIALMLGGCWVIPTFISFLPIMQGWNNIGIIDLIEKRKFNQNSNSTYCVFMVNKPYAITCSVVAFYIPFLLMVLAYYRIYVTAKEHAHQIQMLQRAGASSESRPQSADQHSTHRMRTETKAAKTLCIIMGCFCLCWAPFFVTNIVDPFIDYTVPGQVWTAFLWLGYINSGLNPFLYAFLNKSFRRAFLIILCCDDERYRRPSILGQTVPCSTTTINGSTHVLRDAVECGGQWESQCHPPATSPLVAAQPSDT

[9] = biological target: Alpha-2C adrenergic receptor (Homo sapiens) (UniProt P18825); assay: Inhibition of recombinant human adrenergic alpha 2C receptor expressed in CHOK1 cells at 1 uM; type: cell-based
Alpha-2C adrenergic receptor (Homo sapiens), sequence (P18825 whole entry): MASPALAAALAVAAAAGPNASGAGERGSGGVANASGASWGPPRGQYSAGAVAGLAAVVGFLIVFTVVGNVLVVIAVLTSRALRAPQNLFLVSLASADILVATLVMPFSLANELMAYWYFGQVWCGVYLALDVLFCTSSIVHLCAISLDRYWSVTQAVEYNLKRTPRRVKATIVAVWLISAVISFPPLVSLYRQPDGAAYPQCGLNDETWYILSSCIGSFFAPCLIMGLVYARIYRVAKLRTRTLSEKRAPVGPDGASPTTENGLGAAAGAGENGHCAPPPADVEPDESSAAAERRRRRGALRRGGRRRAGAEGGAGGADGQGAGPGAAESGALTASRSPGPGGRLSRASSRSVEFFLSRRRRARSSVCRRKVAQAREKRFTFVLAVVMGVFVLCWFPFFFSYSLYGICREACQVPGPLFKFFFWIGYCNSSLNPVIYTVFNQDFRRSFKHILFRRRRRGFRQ

Hepatocyte [10] = assay: Induction of CYP3A4 mRNA expression in human hepatocytes at 0.01 to 1 uM after 3 days by qRT-PCR analysis; type: ADME, cell-based; settings: 72 h; summary of the method: as §3
Salmonella typhimurium [11] = assay: Mutagenicity in Salmonella typhimurium TA100 in absence of metabolic activation; type: toxicity; settings: salmonella enterica subsp. enterica serovar typhimurium
Cytochrome P450 1A2 [12] = biological target: T3, Cytochrome P450 1A2 (Homo sapiens, UniProt P05177); assay: Induction of CYP1A2 activity in human hepatocytes at 0.01 to 1 uM preincubated for 3 days followed by substrate addition measured after 30 mins; type: ADME, cell-based; settings: 0.5 h; summary of the method: as §3
T3 sequence (P05177 whole entry): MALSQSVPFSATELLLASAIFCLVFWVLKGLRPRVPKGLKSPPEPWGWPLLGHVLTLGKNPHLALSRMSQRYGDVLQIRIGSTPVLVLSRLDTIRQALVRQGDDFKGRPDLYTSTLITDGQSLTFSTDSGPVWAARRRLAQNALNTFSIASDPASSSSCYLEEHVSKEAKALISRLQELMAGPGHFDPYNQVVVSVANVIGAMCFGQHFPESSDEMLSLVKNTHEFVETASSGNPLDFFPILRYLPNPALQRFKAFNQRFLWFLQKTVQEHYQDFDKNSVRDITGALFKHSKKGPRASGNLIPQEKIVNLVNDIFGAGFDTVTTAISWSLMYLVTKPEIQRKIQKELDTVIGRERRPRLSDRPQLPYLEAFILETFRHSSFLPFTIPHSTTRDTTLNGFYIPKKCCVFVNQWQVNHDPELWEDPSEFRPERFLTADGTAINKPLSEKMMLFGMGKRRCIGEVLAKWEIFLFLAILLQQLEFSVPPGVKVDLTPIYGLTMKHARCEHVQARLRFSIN

[13] = Ratio of drug uptake in Wistar rat brain to plasma at 10 mg/kg, po by LC-MS/MS analysis; type: ADME, organism-based; settings: read-out: BPR
Rattus norvegicus [14] = assay: Increase in acetylcholine level in Wistar rat ventral hippocampus at 1 mg/kg, po in presence of 1 mg/kg of donepezil and memantine administered sc 30 mins post compound treatment measured after 4 hrs by LC-MS/MS based microdialysis method relative to control; type: functional; summary of the method: as §2
[15] = Protein binding in rat plasma at 1 uM after 6 hrs by LC-MS/MS based rapid equilibrium dialysis method; type: ADME, cell-free; settings: read-out: PPB
Summary of the method: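 Plasma protein binding in rat, dog and human plasma determined by equilibrium dialysis.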

Rattus norvegicus [16] = assay: Reversal of time-induced amnesia in Wistar rat at 1 to 10 mg/kg, po administered 60 mins prior to testing measured for 3 mins by object recognition test; type: functional, organism-based
Summary of the method: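 Time-induced object recognition task in rats. Oral dosing at 1, 3 and 10 mg/kg given 60 min before the test; vehicle water for injection 1 mL/kg p.o.; n = 7−12/group. Exploration of novel versus familiar object compared by paired t-test.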

Hepatocyte [17] = assay: Induction of CYP1A2 mRNA expression in human hepatocytes at 0.01 to 1 uM after 3 days by qRT-PCR analysis; type: ADME, cell-based; settings: 72 h; summary of the method: as §3
[18] = Volume of distribution in Beagle dog at 3 mg/kg, iv or at 10 mg/kg, po; type: ADME, organism-based, Canis lupus familiaris; settings: in vivo
Summary of the method: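 Beagle dogs received 10 mg/kg p.o. and 3 mg/kg i.v. in a pharmacokinetic study. From plasma exposure the authors derived AUC0-t, terminal half-life, intravenous clearance, volume of distribution and absolute oral bioavailability.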

Homo sapiens [19] = assay: Toxicity in healthy male and female human subjects administered as single ascending dose for 14 days; settings: in vivo, 336 h
PBL = assay: Nonclastogenic effect in human PBL by chromosomal aberration test; type: cell-based
[20] = Clearance in Beagle dog at 3 mg/kg, iv; type: ADME, organism-based, Canis lupus familiaris; settings: in vivo
Cytochrome P450 1A2 [21] = biological target: T3, Cytochrome P450 1A2; assay: Inhibition of CYP1A2 in human liver microsomes in presence of NADPH by LC-MS/MS analysis; type: ADME; summary of the method: as §1
Homo sapiens [22] = species: Homo sapiens; assay: Toxicity in human assessed as changes in QTc interval during phase-I clinical trail
[23] = biological target: Alpha-2A adrenergic receptor (Homo sapiens, UniProt P08913); assay: Displacement of [3H] MK-912 from human adrenergic alpha 2A receptor expressed in HT29 cells after 60 mins; type: cell-based
Alpha-2A adrenergic receptor, sequence (P08913 whole entry): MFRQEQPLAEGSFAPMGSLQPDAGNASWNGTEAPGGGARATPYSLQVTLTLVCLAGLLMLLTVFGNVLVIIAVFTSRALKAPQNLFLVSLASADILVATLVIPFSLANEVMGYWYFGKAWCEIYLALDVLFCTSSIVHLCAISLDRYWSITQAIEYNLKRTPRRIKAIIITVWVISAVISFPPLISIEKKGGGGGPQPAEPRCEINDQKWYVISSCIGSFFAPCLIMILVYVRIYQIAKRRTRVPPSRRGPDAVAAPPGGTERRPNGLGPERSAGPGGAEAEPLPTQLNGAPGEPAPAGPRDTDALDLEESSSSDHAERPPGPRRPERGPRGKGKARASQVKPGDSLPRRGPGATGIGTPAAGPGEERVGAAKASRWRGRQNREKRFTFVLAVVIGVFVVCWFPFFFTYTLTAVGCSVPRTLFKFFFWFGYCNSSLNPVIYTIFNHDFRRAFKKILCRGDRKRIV

Salmonella typhimurium [24] = assay: Mutagenicity in Salmonella typhimurium TA98 in absence of metabolic activation; type: toxicity; settings: salmonella enterica subsp. enterica serovar typhimurium
Salmonella typhimurium [25] = assay: Mutagenicity in Salmonella typhimurium TA1535 in presence of metabolic activation; type: toxicity; settings: salmonella enterica subsp. enterica serovar typhimurium

Cytochrome P450 2E1, sequence (P05181 whole entry, canonical isoform): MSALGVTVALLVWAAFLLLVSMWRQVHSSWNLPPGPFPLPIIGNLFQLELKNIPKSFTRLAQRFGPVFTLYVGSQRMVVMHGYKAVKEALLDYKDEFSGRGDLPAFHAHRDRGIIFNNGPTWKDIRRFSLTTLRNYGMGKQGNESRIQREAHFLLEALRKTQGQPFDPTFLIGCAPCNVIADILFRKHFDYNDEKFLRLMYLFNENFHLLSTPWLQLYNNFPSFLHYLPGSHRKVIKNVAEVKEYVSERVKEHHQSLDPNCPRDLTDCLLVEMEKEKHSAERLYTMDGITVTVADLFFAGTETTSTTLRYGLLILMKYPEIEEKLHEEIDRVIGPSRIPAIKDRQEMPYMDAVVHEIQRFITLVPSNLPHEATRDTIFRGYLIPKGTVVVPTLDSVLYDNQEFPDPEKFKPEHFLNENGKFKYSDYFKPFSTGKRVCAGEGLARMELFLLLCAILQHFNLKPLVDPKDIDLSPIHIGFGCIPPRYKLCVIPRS

For `COc1ccc2c(c1)c(CN1CCN(C)CC1)cn2S(=O)(=O)c1ccccc1Br.CS(=O)(=O)O.O`, the IC50 (Cytochrome P450 2E1) was > 10 µM, the bioavailability [1] was 35% and the IC50 (Cytochrome P450 2D6) was 13.2 µM. The Activity (Rattus norvegicus [2]) was 2136%, the inhibition [3] was > 50% and the Activity [4] was “inactive”. The IC50 (Cytochrome P450 2B6 [5]) was > 10 µM, the Activity (Salmonella typhimurium [6]) was “Non-Toxic” and the Activity (Cytochrome P450 2B6 [7]) was “Not Active”. For the same compound, the Activity [8] was “inactive”, the inhibition [9] was > 50% and the Activity (Hepatocyte [10]) was “Non-Toxic”. For the same compound, the Activity (Salmonella typhimurium [11]) was “Non-Toxic”, the Activity (Cytochrome P450 1A2 [12]) was “Not Active” and the Kp [13] was 1.48. For the same compound, the Activity (Rattus norvegicus [14]) was 1383%, the fraction unbound at 6 h, 1 µM [15] was 0.01 and the Activity (Rattus norvegicus [16]) was “Active”. For the same compound, the Activity (Hepatocyte [17]) was “Non-Toxic”, the Vd [18] was 7.5 L/kg and the Activity (Homo sapiens [19]) was “Non-Toxic”. The Activity (PBL) was “Non-Toxic”, the clearance [20] was 46.4 mL/min/kg and the IC50 (Cytochrome P450 1A2 [21]) was > 10 µM. The Activity (Homo sapiens [22]) was “Non-Toxic”, the Ki [23] was 2570 nM and the Activity (Salmonella typhimurium [24]) was “Non-Toxic”. For the same compound, the Activity (Salmonella typhimurium [25]) was “Non-Toxic”.
